The record followed here is ChEMBL document CHEMBL4613227, “Synthesis and evaluation of the HIF-1α inhibitory activity of 3(5)-substituted-4-(quinolin-4-yl)- and 4-(2-phenylpyridin-4-yl)pyrazoles as inhibitors of ALK5” (Bioorg Med Chem Lett, 2020).

Activity calls are given as the source filed them. The rule behind the calls is not given here. Where a SMILES comes first, the peptide text is derived from it. The star is where a group is joined. Cbz = O=C(OCc1ccccc1)*

The term IC50 denotes the concentration at which inhibition is half-maximal.

Test [1] relates to HCT-116. As to the kind of experiment: Induction of apoptosis in human HCT116 cells assessed as early apoptotic cells at 50 uM preincubated for 12 hrs followed by TNF stimulation and measured after 24 hrs by Annexin-V/PI-staining based flow cytometric analysis (reference value: 2.8%). It is filed as functional.
The test system of test [2] is HCT-116. As to the kind of experiment: Induction of apoptosis in human HCT116 cells assessed as late apoptotic cells at 50 uM preincubated for 12 hrs followed by TNF stimulation and measured after 24 hrs by Annexin-V/PI-staining based flow cytometric analysis (reference value: 1.4%). It is filed as functional. A general note: Flow cytometry measures light scatter and fluorescence of single cells or particles in a stream.

Test [3] concerns HCT-116. Put plainly: Induction of apoptosis in human HCT116 cells assessed as viable cells at 50 uM preincubated for 12 hrs followed by TNF stimulation and measured after 24 hrs by Annexin-V/PI-staining based flow cytometric analysis (reference value: 92.4%). It is filed as functional. The conditions noted are these: read-out: Activity.
For test [4], the system named is HCT-116. As to the kind of experiment: Induction of apoptosis in human HCT116 cells assessed as necrotic cells at 50 uM preincubated for 12 hrs followed by TNF stimulation and measured after 24 hrs by Annexin-V/PI-staining based flow cytometric analysis (reference value: 3.6%). It is filed as functional.
The subject of test [5] is HCT-116. Put plainly: Inhibition of TNFalpha-induced HIF1alpha expression in human HCT116 cells at 50 uM by Western blot analysis. It is filed as functional, cell-based. The method, boiled down:
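HCT116 exposed to TNF 10 ng/mL for 24 h with graded concentrations; total protein blotted for HIF-1α, Topo-I reprobe as loading control.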
In general terms: A western blot detects proteins with antibodies after separation by electrophoresis.

The test system of test [6] is HCT-116. Put plainly: Induction of apoptosis in human HCT116 cells assessed as necrotic cells at 50 uM after 12 hrs by Annexin-V/PI-staining based flow cytometric analysis (reference value: 3.5%). It is filed as functional.
Test [7] concerns the target T1, Mitogen-activated protein kinase 14 (Homo sapiens, UniProt Q16539). Put plainly: Inhibition of recombinant human p38alpha expressed in Escherichia coli assessed as residual activity at 10 uM (reference value: 100 +/- 0.1%). In short, it runs like this:
(§1)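 Single-point kinase screen at 10 μM, in duplicate; ALK5 as human GST-fusion from baculovirus/Sf9, p38α as untagged human protein from E. coli; residual activity relative to DMSO vehicle, mean ± SD of two independent experiments.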

In test [8] the test system is HCT-116. Put plainly: Induction of apoptosis in human HCT116 cells assessed as viable cells at 50 uM after 12 hrs by Annexin-V/PI-staining based flow cytometric analysis (reference value: 95.3%). It is filed as functional. The conditions noted are these: HCT-116, 12 h, read-out: Activity.
Test [9] addresses T2, TGF-beta receptor type-1 (Homo sapiens) (UniProt P36897).
T2 sequence (whole entry): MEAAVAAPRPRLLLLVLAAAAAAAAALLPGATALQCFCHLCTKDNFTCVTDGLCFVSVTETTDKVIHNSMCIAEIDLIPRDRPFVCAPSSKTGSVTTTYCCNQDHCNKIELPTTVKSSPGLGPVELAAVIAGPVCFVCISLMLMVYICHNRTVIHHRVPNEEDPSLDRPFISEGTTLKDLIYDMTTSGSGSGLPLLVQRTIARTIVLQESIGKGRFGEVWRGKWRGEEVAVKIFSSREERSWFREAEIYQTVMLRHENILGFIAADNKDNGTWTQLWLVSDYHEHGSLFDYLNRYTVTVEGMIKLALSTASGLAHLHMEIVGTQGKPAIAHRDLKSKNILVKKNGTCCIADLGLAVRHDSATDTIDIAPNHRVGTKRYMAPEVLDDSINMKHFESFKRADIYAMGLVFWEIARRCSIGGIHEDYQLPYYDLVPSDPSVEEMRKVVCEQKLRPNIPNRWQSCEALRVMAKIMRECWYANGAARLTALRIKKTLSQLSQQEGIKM
Put plainly: Inhibition of recombinant GST-tagged human ALK5 expressed in baculovirus infected Sf9 insect cells assessed as residual activity at 10 uM. In short, it runs like this: as §1

Test [10] concerns the target T1, Mitogen-activated protein kinase 14. Put plainly: Inhibition of recombinant human p38alpha expressed in Escherichia coli. The method, boiled down:
(§2)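 IC50 determination against ALK5 (human GST-fusion, Sf9 baculovirus) and p38α (untagged human, E. coli); values averaged from three independent experiments run in triplicate.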

The target of another test is T3, TGF-beta receptor type-1 (Homo sapiens, UniProt P36897).
T3 sequence (P36897 whole entry): T2 sequence (whole entry)
As to the kind of experiment: Inhibition of recombinant GST-tagged human ALK5 expressed in baculovirus infected Sf9 insect cells. In short, it runs like this: as §2

The test system of test [11] is HCT-116. Put plainly: […] of HIF1alpha expression in human HCT116 cells at 10 uM after 30 mins in presence of 1% O2 by Western blot analysis. It is filed as functional, cell-based.

T1 sequence (Q16539 whole entry, the tested form may be a part): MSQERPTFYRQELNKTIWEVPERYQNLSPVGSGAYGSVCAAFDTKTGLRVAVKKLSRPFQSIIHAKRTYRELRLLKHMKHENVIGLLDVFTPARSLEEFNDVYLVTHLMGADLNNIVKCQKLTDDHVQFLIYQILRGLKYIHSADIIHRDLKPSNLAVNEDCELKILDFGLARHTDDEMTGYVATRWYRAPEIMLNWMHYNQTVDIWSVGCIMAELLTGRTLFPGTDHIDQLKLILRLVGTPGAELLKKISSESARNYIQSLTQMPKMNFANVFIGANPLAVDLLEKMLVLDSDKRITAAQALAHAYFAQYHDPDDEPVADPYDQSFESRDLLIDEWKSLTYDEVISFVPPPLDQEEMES

In the case of `Cc1cccc(-c2nn3c(c2-c2ccnc4ccc(C(N)=O)cc24)CCC3)n1` [GALUNISERTIB], the Activity in the test with HCT-116 [1] was found to be 3.7%; with HCT-116 [2] it was 2.8%; in the test with HCT-116 [4], 5.7%; in the test with HCT-116 [6], 8.5%; in test [7] it was 4%. Moreover, the viability at 50 µM in the test on HCT-116 [3] turned out to be 87.7%; in the test on HCT-116 [8] it was 85.2%. Also, the inhibition result in the test with HCT-116 [5] was “Active”.

On to `Cc1cccc(-c2c(-c3ccnc(-c4ccccc4)c3)cnn2CC(=O)Nc2cccc(F)c2)n1`, for which the results for the Activity in test [7] and in test [9] were 81% and 93%, respectively.

On to `Cc1cccc(-c2c(-c3ccnc(-c4ccccc4)c3)cnn2CC(=O)Nc2ccccc2F)n1`, for which the Activity in test [7] was determined as 96%; in test [9], 102%.

Turning to `Cc1cccc(-c2c(-c3ccnc4ccccc34)cnn2CC(=O)Nc2ccccc2F)n1`, the results for the Activity in [7] and in test [9] were 50% and 79%, respectively.

For `Cc1cccc(-c2nn(CC(=S)Nc3cccc(F)c3)cc2-c2ccnc3ccccc23)n1`, the IC50 in [10] turned out to be 63 nM; at TGF-beta receptor type-1, 43 nM. Besides, the Activity amounted to 3% in test [7] and 2% in [9].

For `Cc1cccc(-c2nn(CC(=S)Nc3ccccc3)cc2-c2ccnc3ccccc23)n1`, the IC50 in test [10] worked out at 74 nM; on TGF-beta receptor type-1 it was 57 nM. Further, the Activity in [7] and in test [9] was 3% each time.

`Cc1cccc(-c2nn(CC(=S)Nc3ccccc3)cc2-c2ccnc(-c3ccccc3)c2)n1`: the IC50 in test [10] is 536 nM; on TGF-beta receptor type-1, 1690 nM. In addition, the results for the Activity in test [7] and in test [9] were 10% and 11%, respectively.

On to `Cc1cccc(-c2nn(CC(=O)Nc3ccccc3)cc2-c2ccnc3ccccc23)n1`, for which the Activity in test [7] is 10%; in test [9] it was 2%.

For `Cc1cccc(-c2nn(CC(=S)Nc3cccc(C#N)c3)cc2-c2ccnc(-c3ccccc3)c2)n1`, the IC50 was found to be 1150 nM in test [10] and 2200 nM on TGF-beta receptor type-1. Besides, the Activity in [7] was 15%; in test [9] it was 12%.

In the case of `Cc1cccc(-c2nn(CC(=O)Nc3ccccc3F)cc2-c2ccnc(-c3ccccc3)c2)n1`, the Activity in [7] and in [9] was 20% throughout.

Take `Cc1cccc(-c2c(-c3ccnc(-c4ccccc4)c3)cnn2CC(=O)Nc2ccccc2)n1`: the Activity in [7] is 66%; in [9] it was 100%.

On to `Cc1cccc(-c2nn(CC(=O)Nc3cccc(F)c3)cc2-c2ccnc(-c3ccccc3)c2)n1`, for which the Activity in test [7] is 14%; in [9], 3%.

For `CC(C)C[C@@H](C=O)NC(=O)[C@H](CC(C)C)NC(=O)[C@H](CC(C)C)NC(=O)OCc1ccccc1` (Cbz-Leu-Leu-Leu-aldehyde), in the test on HCT-116 [11], the outcome was Active.

For the compound `Cc1cccc(-c2c(-c3ccnc(-c4ccccc4)c3)cnn2CC(=O)Nc2cccc(C#N)c2)n1`, the values for the Activity in test [7] and in [9] were 135% and 105%, respectively.

Regarding `Cc1cccc(-c2nn(CC(=O)Nc3cccc(C#N)c3)cc2-c2ccnc(-c3ccccc3)c2)n1`, the values for the Activity in test [7] and in test [9] were 24% and 18%, respectively.

On to `Cc1cccc(-c2nn(CC(=O)Nc3cccc(C#N)c3)cc2-c2ccnc3ccccc23)n1`, for which the Activity in test [7] is 6%; in [9], 1%.

For the compound `Cc1cccc(-c2nn(CC(=O)Nc3cccc(F)c3)cc2-c2ccnc3ccccc23)n1`, the Activity stood at 4% in test [7] and 0% in test [9].

`Cc1cccc(-c2nn(CC(=S)Nc3cccc(F)c3)cc2-c2ccnc(-c3ccccc3)c2)n1`: the IC50 in test [10] turned out to be 761 nM; on TGF-beta receptor type-1 it was 1560 nM. Also, the Activity in test [7] was 9%; in [9], 6%.

Take `Cc1cccc(-c2c(-c3ccnc4ccccc34)cnn2CC(=O)Nc2cccc(C#N)c2)n1`: the Activity in test [7] worked out at 51%; in [9], 17%.

Take `Cc1cccc(-c2nn(CC(=S)Nc3ccccc3F)cc2-c2ccnc(-c3ccccc3)c2)n1`: the IC50 worked out at 487 nM in test [10] and 2050 nM on TGF-beta receptor type-1. Also, the Activity in test [7] stood at 4%; in test [9], 11%.

Regarding `Cc1cccc(-c2c(-c3ccnc4ccccc34)cnn2CC(=O)Nc2ccccc2)n1`, the Activity was determined as 24% in test [7] and 71% in [9].

Regarding `Cc1cccc(-c2c(-c3ccnc4ccccc34)cnn2CC(=O)Nc2cccc(F)c2)n1`, the Activity in [7] is 31%; in [9] it was 39%.

Consider `Cc1cccc(-c2nn(CC(=S)Nc3ccccc3F)cc2-c2ccnc3ccccc23)n1`, for which the IC50 in test [10] was found to be 68 nM; at TGF-beta receptor type-1, 53 nM. The Activity in test [7] was 4%; in [9] it was 2%.

As to `Cc1cccc(-c2nn(CC(=O)Nc3ccccc3)cc2-c2ccnc(-c3ccccc3)c2)n1`, the results for the Activity in test [7] and in test [9] were 11% and 12%, respectively.

As to `Cc1cccc(-c2nn(CC(=O)Nc3ccccc3F)cc2-c2ccnc3ccccc23)n1`, the figures for the Activity in test [7] and in test [9] were 6% and 0%, respectively.
